The source of these data is ChEMBL document CHEMBL1150127, “Microbial and chemical transformation studies of the bioactive marine sesquiterpenes (S)-(+)-curcuphenol and -curcudiol isolated from a deep reef collection of the Jamaican sponge Didiscus oxeata” (J Nat Prod, 2002).

The test system of series [1] is Mycobacterium tuberculosis. The experiment in a line: Antituberculosis activity against Mycobacterium tuberculosis. The series is classed as functional, organism-based.
The subject of series [2] is Plasmodium falciparum. The experiment in a line: Antimalarial activity against Plasmodium falciparum D6. The series is classed as functional.
The subject of series [3] is Plasmodium falciparum. Put plainly: Antimalarial activity against Plasmodium falciparum W2. The series is classed as functional.
Series [4] can be described thus: Cytotoxicity against human HepG2(2.2.15) cells. The format is cell-based. An outline of the steps: (§1)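 Run in cultures of 2.2.15 cells. Inhibition of HBV replication reported as EC50 and EC90, and cytotoxicity in the same cells as CC50, all in µg/mL. A selectivity index was taken from cytotoxic and antiviral concentrations.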
In another series the test system is Hepatitis B virus. Put plainly: Antiviral activity against Hepatitis B virus replication in human HepG2(2.2.15) cells. The series is classed as functional, organism-based. In a few lines:
as §1

A further series relates to Candida albicans. The experiment in a line: Antifungal activity against Candida albicans. The format is functional.
Series [5] concerns Staphylococcus aureus. The experiment in a line: Antibacterial activity against methicillin-resistant Staphylococcus aureus. The series is classed as functional.
For series [6], the system named is Staphylococcus aureus. The experiment in a line: Antibacterial activity against Staphylococcus aureus. The series is classed as functional.
The test system of another series is Cryptococcus neoformans. The experiment in a line: Antifungal activity against Cryptococcus neoformans. The series is classed as functional.

In brackets after ≈: the same amount, converted by molar mass. Activity calls are given as the source filed them. No cut-off for these calls is given here.

In the case of `Cc1ccc([C@@H](C)CCC(=O)O)c(O)c1`, the outcome in series [1] was inactive. Regarding `Cc1ccc([C@@H](C)CCC[C@H](C)C(=O)O)c(O)c1`, the outcome in [1] was inactive. Consider `Cc1ccc([C@@H](C)CCCC(C)(C)O)c(O)c1`, for which, in [1], the result was inactive.

With `Cc1ccc([C@@H](C)CCC(=O)C(C)(C)O)c(O)c1`, the outcome in series [1] was inactive. In the case of `Cc1ccc([C@@H](C)CCCC(C)(C)O)c(OC(=O)c2ccncc2)c1`, the outcome in [1] was inactive. Regarding `Cc1ccc([C@@H](C)CCCC(C)C(=O)O)c(O)c1` (some centres not stated), the outcome in series [1] was inactive. Consider `C/C(=C\CC[C@H](C)c1ccc(CO)cc1O)CO`, for which the outcome in series [1] was inactive. On the same count and under the same terms, the value for `Cc1ccc([C@@H](C)CCC[C@@H](C)CO)c(O)c1` was “inactive”. Consider `Cc1ccc([C@@H](C)CCC[C@H](C)CO)c(O)c1`, for which the outcome in [1] was inactive. Regarding `C/C(C=O)=C\CC[C@H](C)c1ccc(CO)cc1O`, the result in series [1] was inactive. On to `Cc1ccc([C@@H](C)CCCC(C)CO)c(O)c1` (some centres not stated), for which the result in series [1] was inactive.

Turning to `CC(C)=CCC[C@H](C)c1ccc(C)cc1O[C@H]1O[C@H](CO)[C@@H](O)[C@H](O)[C@H]1O`, in [1], the result was inactive.

As to `Cc1ccc([C@@H](C)CC[C@@H](O)C(C)(C)O)c(O)c1`, the outcome in series [1] was inactive. With `CC(C)=CCC[C@H](C)c1ccc(CO)cc1O`, the MIC (as a rule, the least concentration at which growth counts as inhibited) came to 3.8 µg/mL (≈ 16.2 µM) in the series on Plasmodium falciparum [2] and 2.9 µg/mL (≈ 12.4 µM) against Plasmodium falciparum [3]. Also, the result in series [1] was inactive. On to `CC(C)=CCC[C@H](C)c1ccc(C)cc1OC(=O)c1ccncc1`, for which the result in [1] was inactive. On to `Cc1ccc([C@@H](C)CCC[C@@H](C)C(=O)O)c(O)c1`, for which the result in series [1] was inactive. For `Cc1ccc([C@@H](C)CC[C@H](O)C(C)(C)O)c(O)c1`, the outcome in series [1] was inactive. Same read-out and setting: the value for `C/C(=C\CC[C@H](C)c1ccc(C)cc1O)CO` was “inactive”. For the molecule `CC(C)=CCC[C@H](C)c1cc([N+](=O)[O-])c(C)cc1O`, the outcome in series [1] was inactive. Besides, in series [4], it took 39 µg/mL (≈ 148 µM) to reach half-maximal cytotoxicity (CC50). Moreover, in the series with Hepatitis B virus, the response was half-maximal at 61 µg/mL (≈ 232 µM) (EC50) and the EC90 (commonly the point of the concentration-response curve where the effect stands at 90%) stood at 203 µg/mL (≈ 771 µM).

As for `CC(C)=CCC[C@H](C)c1ccc(C)c([N+](=O)[O-])c1O`, the result in series [1] was inactive. With `CC(C)=CCC[C@H](C)c1ccc(C)cc1O`, the MFC against Candida albicans and with Cryptococcus neoformans was 12.5 µg/mL (≈ 57.3 µM) in each case. Also, the MIC against Candida albicans was determined as 7.5 µg/mL (≈ 34.4 µM); in the series on Plasmodium falciparum [2], 3.6 µg/mL (≈ 16.5 µM); with Plasmodium falciparum [3], 1.8 µg/mL (≈ 8.24 µM); with Staphylococcus aureus [5], 7.5 µg/mL (≈ 34.4 µM); with Staphylococcus aureus [6] it was 7.5 µg/mL (≈ 34.4 µM); against Cryptococcus neoformans, 7.5 µg/mL (≈ 34.4 µM). Further, the outcome in series [1] was inactive. For the same molecule, the MBC against Staphylococcus aureus [5] and against Staphylococcus aureus [6] was 12.5 µg/mL (≈ 57.3 µM) in each case. On to `Cc1ccc([C@@H](C)CCCC(C)(C)O)c(O[C@H]2O[C@H](CO)[C@@H](O)[C@H](O)[C@H]2O)c1`, for which the result in series [1] was inactive.
